MIC and MPC data for 20 molecules are collected here from ChEMBL document CHEMBL1130378, “Cephalosporin 3'-phloroglucide esters and 7-(phloroglucidamido) cephalosporins as novel antibacterial agents” (1997).

What all share (type): functional
The subject of assay [1] is Staphylococcus aureus. The experiment in a line: Minimum inhibitory concentration for prevention of visible growth of Staphylococcus aureus (FDA 209P strain). The essentials: (§1)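 Agar dilution: organisms deposited onto antibiotic-containing agar plates with a Steers-type replicator. MIC taken as the lowest concentration preventing visible growth, given as the mean of duplicate determinations.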

Assay [2] has as its target Beta-lactamase (Staphylococcus aureus) (UniProt P00807). As to the kind of experiment: Minimum protective concentration against beta-lactamase in Staphylococcus aureus (95 strain). The essentials: (§2)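 MPC is the lowest β-lactam concentration that protects the indicator from hydrolysis within 40 min under standard conditions. Compound stability was checked without enzyme in phosphate buffer pH 6.5 at 37 °C.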

The test system of assay [3] is Pseudomonas aeruginosa. As to the kind of experiment: Minimum inhibitory concentration for prevention of visible growth of Pseudomonas aeruginosa (18S-H strain). The essentials:
as §1

The test system of assay [4] is Pseudomonas aeruginosa. As to the kind of experiment: Minimum inhibitory concentration for prevention of visible growth of Pseudomonas aeruginosa (1101-75 strain). The essentials: as §1
Assay [5] has as its target Beta-lactamase (Pseudomonas aeruginosa (strain ATCC 15692 / PAO1 / 1C / PRS 101 / LMG12228)) (UniProt P24735). The experiment in a line: Minimum protective concentration against beta-lactamase Pseudomonas aeruginosa (18S-H strain). The essentials: as §2
Assay [6] deals with Staphylococcus aureus. As to the kind of experiment: Minimum inhibitory concentration for prevention of visible growth of Staphylococcus aureus (95 strain). The essentials: as §1
Another assay deals with Candida albicans. As to the kind of experiment: Minimum inhibitory concentration for prevention of visible growth of Candida albicans. The essentials: as §1

≈ marks a conversion by molar mass, not a printed value.

Sequence of Beta-lactamase (Staphylococcus aureus) (P00807 whole entry): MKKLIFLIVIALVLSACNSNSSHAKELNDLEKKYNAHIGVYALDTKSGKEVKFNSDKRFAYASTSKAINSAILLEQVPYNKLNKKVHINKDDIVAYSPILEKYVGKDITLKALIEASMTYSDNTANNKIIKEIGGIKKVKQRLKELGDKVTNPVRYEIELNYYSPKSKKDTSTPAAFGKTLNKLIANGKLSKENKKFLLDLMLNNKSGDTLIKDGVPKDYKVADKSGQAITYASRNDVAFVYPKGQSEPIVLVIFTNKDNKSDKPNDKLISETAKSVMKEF
Sequence of Beta-lactamase (Pseudomonas aeruginosa (strain ATCC 15692 / PAO1 / 1C / PRS 101 / LMG12228)) (P24735 27-397 limits assumed): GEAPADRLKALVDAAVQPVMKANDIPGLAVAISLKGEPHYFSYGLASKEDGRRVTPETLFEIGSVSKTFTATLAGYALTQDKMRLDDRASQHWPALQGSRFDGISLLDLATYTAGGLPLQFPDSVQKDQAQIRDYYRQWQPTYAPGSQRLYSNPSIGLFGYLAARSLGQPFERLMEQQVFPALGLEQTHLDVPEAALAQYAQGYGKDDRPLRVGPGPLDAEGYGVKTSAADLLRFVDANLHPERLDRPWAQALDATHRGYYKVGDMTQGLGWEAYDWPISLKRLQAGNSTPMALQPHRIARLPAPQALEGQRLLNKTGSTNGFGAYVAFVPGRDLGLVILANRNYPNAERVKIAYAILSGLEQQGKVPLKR

By MIC is commonly meant the smallest concentration in the dilution series that meets the test's criterion for growth inhibition. A higher MIC goes with a less susceptible organism. As to `CO/N=C(\C(=O)N[C@@H]1C(=O)N2C(C(=O)O)=C(COC(C)=O)CS[C@H]12)c1csc(N)n1` [CEFOTAXIME], the MIC in the assay on Staphylococcus aureus [1] is 1.7 µg/mL (≈ 3.73 µM); with Pseudomonas aeruginosa [3], 135 µg/mL (≈ 296 µM); with Pseudomonas aeruginosa [4] it was 69.9 µg/mL (≈ 153 µM); against Staphylococcus aureus [6], 40.6 µg/mL (≈ 89.1 µM); in the assay with Candida albicans, greater than 145 µg/mL. Besides, the MPC is 2.72 µg/mL in assay [2] and 1.03 µg/mL in assay [5].

As for `CC(=O)OCC1=C(C(=O)O)N2C(=O)[C@@H](NC(=O)c3cccc(C(=O)c4cc(Cl)cc(C(=O)c5ccccc5O)c4O)c3O)[C@H]2SC1`, the MIC worked out at 0.78 µg/mL (≈ 1.17 µM) with Staphylococcus aureus [1]; 0.38 µg/mL (≈ 0.57 µM) in the assay on Pseudomonas aeruginosa [3]; 0.79 µg/mL (≈ 1.18 µM) against Pseudomonas aeruginosa [4]; 0.45 µg/mL (≈ 0.675 µM) against Staphylococcus aureus [6]; 14.2 µg/mL (≈ 21.3 µM) against Candida albicans. Further, the MPC is 88.7 µg/mL in assay [2] and 93.5 µg/mL in assay [5].

For the molecule `Oc1ccccc1Cc1cc(Cl)cc(Cc2ccccc2O)c1O`, the minimal inhibitory concentration (MIC) in the assay on Staphylococcus aureus [1] amounted to 1.2 µg/mL (≈ 3.52 µM); against Pseudomonas aeruginosa [3] it was 0.18 µg/mL (≈ 0.528 µM); in the assay on Pseudomonas aeruginosa [4] it was 0.07 µg/mL (≈ 0.205 µM); in the assay on Staphylococcus aureus [6], 0.58 µg/mL (≈ 1.7 µM); against Candida albicans, 2.06 µg/mL (≈ 6.04 µM).

Regarding `CC(=O)OCC1=C(C(=O)O)N2C(=O)[C@@H](NC(=O)COc3ccccc3)[C@H]2SC1`, the minimum inhibitory concentration (MIC) is 0.7 µg/mL (≈ 1.72 µM) with Staphylococcus aureus [1]; greater than 145 µg/mL in the assay with Pseudomonas aeruginosa [3]; greater than 145 µg/mL against Pseudomonas aeruginosa [4]; greater than 145 µg/mL against Staphylococcus aureus [6]; greater than 145 µg/mL in the assay with Candida albicans. In addition, the MPC in assay [2] was determined as 1.35 µg/mL; in assay [5], 0.97 µg/mL.

`O=C(O)[C@H]1/C(=C/CO)O[C@@H]2CC(=O)N21`: the values for the MPC in assay [2] and in assay [5] were 0.38 µg/mL and 3 µg/mL, respectively.

Regarding `COC(=O)c1cccc(C(=O)c2cc(Cl)cc(C(=O)c3ccccc3O)c2O)c1O`, the MIC came to 14.7 µg/mL (≈ 34.4 µM) with Staphylococcus aureus [1]; 4.3 µg/mL (≈ 10.1 µM) against Pseudomonas aeruginosa [3]; 5.78 µg/mL (≈ 13.5 µM) against Pseudomonas aeruginosa [4]; 15.3 µg/mL (≈ 35.9 µM) with Staphylococcus aureus [6]; 125 µg/mL (≈ 294 µM) against Candida albicans.

On to `Oc1ccccc1Cc1cccc(Cc2ccccc2O)c1O`, for which the MIC against Staphylococcus aureus [1], in the assay with Pseudomonas aeruginosa [3], against Pseudomonas aeruginosa [4], against Staphylococcus aureus [6] and against Candida albicans was greater than 145 µg/mL in each case.

For `COC(=O)c1cccc(Cc2cc(Cl)cc(Cc3ccccc3O)c2O)c1O`, the MIC against Staphylococcus aureus [1] was found to be 2.98 µg/mL (≈ 7.47 µM); against Pseudomonas aeruginosa [3], 1.56 µg/mL (≈ 3.91 µM); against Pseudomonas aeruginosa [4] it was 1.25 µg/mL (≈ 3.13 µM); against Staphylococcus aureus [6] it was 4.65 µg/mL (≈ 11.7 µM); against Candida albicans, 117 µg/mL (≈ 294 µM).

In the case of `CNC(=O)c1cccc(C(=O)c2cc(Cl)cc(C(=O)c3ccccc3O)c2O)c1O`, the MIC was 18.1 µg/mL (≈ 42.6 µM) against Staphylococcus aureus [1]; 8.32 µg/mL (≈ 19.5 µM) with Pseudomonas aeruginosa [3]; 6.03 µg/mL (≈ 14.2 µM) against Pseudomonas aeruginosa [4]; 17.8 µg/mL (≈ 41.7 µM) with Staphylococcus aureus [6]; 120 µg/mL (≈ 281 µM) in the assay with Candida albicans.

Take `O=C(O)c1cccc(Cc2cc(Cl)cc(Cc3ccccc3O)c2O)c1O`: the MIC is 0.86 µg/mL (≈ 2.23 µM) in the assay on Staphylococcus aureus [1]; 0.1 µg/mL (≈ 0.26 µM) in the assay with Pseudomonas aeruginosa [3]; 0.02 µg/mL (≈ 0.052 µM) with Pseudomonas aeruginosa [4]; 0.43 µg/mL (≈ 1.12 µM) against Staphylococcus aureus [6]; 1.43 µg/mL (≈ 3.72 µM) against Candida albicans.

Turning to `O=C(O)c1cccc(C(=O)c2cc(Cl)cc(C(=O)c3cccc(C(=O)O)c3O)c2O)c1O`, the MIC came out at 18.2 µg/mL (≈ 40 µM) against Staphylococcus aureus [1]; 3.06 µg/mL (≈ 6.7 µM) against Pseudomonas aeruginosa [3]; 2.54 µg/mL (≈ 5.56 µM) in the assay with Pseudomonas aeruginosa [4]; 22.2 µg/mL (≈ 48.6 µM) against Staphylococcus aureus [6]; 19.1 µg/mL (≈ 41.9 µM) in the assay with Candida albicans.

As to `O=C(O)c1cccc(C(=O)c2cc(Cl)cc(C(=O)c3ccccc3O)c2O)c1O`, the MIC in the assay with Staphylococcus aureus [1] is 3.67 µg/mL (≈ 8.89 µM); in the assay on Pseudomonas aeruginosa [3], 0.26 µg/mL (≈ 0.63 µM); with Pseudomonas aeruginosa [4], 0.17 µg/mL (≈ 0.412 µM); in the assay on Staphylococcus aureus [6], 0.98 µg/mL (≈ 2.37 µM); in the assay on Candida albicans it was 3.7 µg/mL (≈ 8.96 µM).

For the molecule `CNC(=O)c1cccc(Cc2cc(Cl)cc(Cc3ccccc3O)c2O)c1O`, the MIC in the assay with Staphylococcus aureus [1] came out at 7.35 µg/mL (≈ 18.5 µM); against Pseudomonas aeruginosa [3] it was 4.7 µg/mL (≈ 11.8 µM); in the assay on Pseudomonas aeruginosa [4], 3.28 µg/mL (≈ 8.24 µM); with Staphylococcus aureus [6], 6.63 µg/mL (≈ 16.7 µM); against Candida albicans it was 114 µg/mL (≈ 287 µM).

As to `CC(=O)OCC1=C(C(=O)O)N2C(=O)[C@@H](NC(=O)c3cccc(Cc4cc(Cl)cc(Cc5ccccc5O)c4O)c3O)[C@H]2SC1`, the MIC with Staphylococcus aureus [1] came out at 0.35 µg/mL (≈ 0.548 µM); with Pseudomonas aeruginosa [3], 0.45 µg/mL (≈ 0.704 µM); in the assay on Pseudomonas aeruginosa [4], 0.28 µg/mL (≈ 0.438 µM); in the assay with Staphylococcus aureus [6] it was 0.28 µg/mL (≈ 0.438 µM); in the assay on Candida albicans, 28.3 µg/mL (≈ 44.3 µM). The MPC was 95.2 µg/mL in assay [2] and 99.8 µg/mL in assay [5].

For the molecule `CC(=O)Oc1ccc(Br)cc1Cc1cc(Cl)cc(Cc2cc(Br)ccc2OC(C)=O)c1OC(C)=O`, the MIC with Staphylococcus aureus [1], in the assay on Pseudomonas aeruginosa [3], against Pseudomonas aeruginosa [4], in the assay on Staphylococcus aureus [6] and in the assay with Candida albicans was greater than 145 µg/mL each time.

In the case of `O=C(COc1ccccc1)N[C@@H]1C(=O)N2C(C(=O)O)=C(COC(=O)c3cccc(Cc4cc(Cl)cc(Cc5ccccc5O)c4O)c3O)CS[C@H]12`, the MIC with Staphylococcus aureus [1] turned out to be 0.41 µg/mL (≈ 0.561 µM); against Pseudomonas aeruginosa [3], 1.24 µg/mL (≈ 1.7 µM); in the assay with Pseudomonas aeruginosa [4], 0.98 µg/mL (≈ 1.34 µM); in the assay with Staphylococcus aureus [6] it was 1.2 µg/mL (≈ 1.64 µM); with Candida albicans, 5.86 µg/mL (≈ 8.01 µM). The values for the MPC in assay [2] and in assay [5] were 7.08 µg/mL and 6.74 µg/mL, respectively.

On to `O=C(O)c1cccc(Cc2cc(Cl)cc(Cc3cccc(C(=O)O)c3O)c2O)c1O`, for which the MIC is 3.25 µg/mL (≈ 7.58 µM) with Staphylococcus aureus [1]; 1.32 µg/mL (≈ 3.08 µM) in the assay on Pseudomonas aeruginosa [3]; 0.86 µg/mL (≈ 2.01 µM) against Pseudomonas aeruginosa [4]; 4.15 µg/mL (≈ 9.68 µM) in the assay on Staphylococcus aureus [6]; 16.5 µg/mL (≈ 38.5 µM) against Candida albicans.

For the molecule `CC(=O)Oc1ccccc1Cc1cc(Cl)cc(Cc2ccccc2OC(C)=O)c1OC(C)=O`, the MIC with Staphylococcus aureus [1], in the assay on Pseudomonas aeruginosa [3], against Pseudomonas aeruginosa [4], against Staphylococcus aureus [6] and against Candida albicans was greater than 145 µg/mL throughout.

As to `O=C(COc1ccccc1)N[C@@H]1C(=O)N2C(C(=O)O)=C(COC(=O)c3cccc(C(=O)c4cc(Cl)cc(C(=O)c5ccccc5O)c4O)c3O)CS[C@H]12`, the minimal inhibitory concentration (MIC) stood at 0.9 µg/mL (≈ 1.19 µM) in the assay with Staphylococcus aureus [1]; 3.13 µg/mL (≈ 4.12 µM) in the assay with Pseudomonas aeruginosa [3]; 1.37 µg/mL (≈ 1.8 µM) against Pseudomonas aeruginosa [4]; 2.1 µg/mL (≈ 2.77 µM) in the assay on Staphylococcus aureus [6]; 6.47 µg/mL (≈ 8.52 µM) against Candida albicans. Besides, the MPC stood at 4.81 µg/mL in assay [2] and 5.98 µg/mL in assay [5].

Take `Oc1ccc(Br)cc1Cc1cc(Cl)cc(Cc2cc(Br)ccc2O)c1O`: the MIC against Staphylococcus aureus [1] is 45 µg/mL (≈ 90.3 µM); against Pseudomonas aeruginosa [3] it was 36.7 µg/mL (≈ 73.6 µM); against Pseudomonas aeruginosa [4] it was 39.4 µg/mL (≈ 79 µM); against Staphylococcus aureus [6], 49 µg/mL (≈ 98.2 µM); in the assay with Candida albicans it was 115 µg/mL (≈ 231 µM).
